Here are results for four compounds from PMC9616052 (Archiv der Pharmazie, 2022).

What all share (assay type): biochemical
The target of assay [1] is T1, circularly permutated caspase-2 (cpCasp2) (Homo sapiens, UniProt P42575).
T1 sequence (P42575 1-452): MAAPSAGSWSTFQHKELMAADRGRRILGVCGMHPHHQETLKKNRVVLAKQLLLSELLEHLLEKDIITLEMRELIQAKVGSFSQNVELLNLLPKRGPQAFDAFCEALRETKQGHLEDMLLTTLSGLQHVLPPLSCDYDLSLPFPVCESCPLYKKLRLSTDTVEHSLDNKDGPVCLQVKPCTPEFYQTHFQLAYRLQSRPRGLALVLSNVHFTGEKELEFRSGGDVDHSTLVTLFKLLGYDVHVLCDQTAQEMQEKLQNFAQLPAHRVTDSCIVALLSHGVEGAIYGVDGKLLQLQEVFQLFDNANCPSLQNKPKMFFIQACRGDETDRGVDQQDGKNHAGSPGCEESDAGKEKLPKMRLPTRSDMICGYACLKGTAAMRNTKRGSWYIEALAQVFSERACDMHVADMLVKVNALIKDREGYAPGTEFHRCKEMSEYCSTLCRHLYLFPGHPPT
Description: Fluorometric enzyme inhibition assay, cpCasp2.

Another assay has as its target T2, caspase-3 (Casp3) (Homo sapiens, UniProt P42574).
T2 sequence (P42574 29-175 limits assumed): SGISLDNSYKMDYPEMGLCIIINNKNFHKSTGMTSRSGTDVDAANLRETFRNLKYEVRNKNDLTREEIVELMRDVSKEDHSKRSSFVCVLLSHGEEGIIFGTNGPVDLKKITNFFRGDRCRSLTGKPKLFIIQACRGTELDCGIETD
T2 sequence (P42574 176-277 limits assumed): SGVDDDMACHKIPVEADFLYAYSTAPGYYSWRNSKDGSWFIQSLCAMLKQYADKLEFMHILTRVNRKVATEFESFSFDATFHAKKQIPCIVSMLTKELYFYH
Description: Fluorometric enzyme inhibition assay, Casp3. The following applies: SEM. In a few lines: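 Recombinant Casp3 produced in house, 2 nM/well, in 100 mM HEPES pH 7.0, 150 mM NaCl, 0.1% CHAPS, 1.5% sucrose, 10 mM DTT. Preincubated with DMSO-diluted test compound 5 min, 37 °C. AcDEVD-AFC (Km 7.6 μM) at 5 μM (384-well, duplicate) or 10 μM (96-well, triplicate). Fluorescence ex 400/em 505 nm at 37 °C, 40 min reading. Four-parameter IC50 converted to Ki via Cheng–Prusoff.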

The target in a further assay is T3, caspase-2 (Casp2) (Homo sapiens, UniProt P42575).
T3 sequence (P42575 170-333 limits assumed): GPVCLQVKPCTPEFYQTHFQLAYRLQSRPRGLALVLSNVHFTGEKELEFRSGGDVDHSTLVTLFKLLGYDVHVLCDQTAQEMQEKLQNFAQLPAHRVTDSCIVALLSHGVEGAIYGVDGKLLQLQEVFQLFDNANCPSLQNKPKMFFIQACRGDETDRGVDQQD
T3 sequence (P42575 348-452 limits assumed): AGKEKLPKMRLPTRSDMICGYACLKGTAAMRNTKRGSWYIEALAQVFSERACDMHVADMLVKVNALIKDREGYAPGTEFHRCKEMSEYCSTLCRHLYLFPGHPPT
Description: Fluorometric enzyme inhibition assay, Casp2. In a few lines: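 In-house recombinant Casp2 in 100 mM MES pH 6.5, 150 mM NaCl, 0.1% CHAPS, 1.5% sucrose, 10 mM DTT. […] 384-well: 20 nM enzyme, 10 μM substrate, duplicate. 96-well: 5 nM, 25 μM, triplicate. AFC fluorescence (ex 400/em 505 nm) at 37 °C, 40 min point. Four-parameter IC50 fit, converted by Cheng–Prusoff.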

Where two headings read alike, the source gives them in different places. Where a SMILES comes first, the peptide text is derived from it.

On to `CC(=O)N[C@H](C(=O)N1CCC[C@H]1C(=O)N[C@H](C=O)CC(=O)O)C(C)C` [compound 17, (S)-3-[(S)-1-(Acetyl-L-valyl)pyrrolidine-2-carboxamido]-4-oxobutanoic acid] (Ac-Val-Pro-Asp-aldehyde), for which the inhibitory constant (Ki) in assay [1] was over 100 µM; at caspase-3 (Casp3), 5.75 µM.
In the case of `CC(=O)NCCCC[C@H](NC(=O)[C@@H](NC(C)=O)C(C)C)C(=O)N[C@H](C=O)CC(=O)O` [compound 31, (S)-3-{(S)-6-Acetamido-2-[(S)-2-acetamido-3-methylbutanamido]hexanamido}-4-oxobutanoic acid] (Ac-Val-Lys(Ac)-Asp-aldehyde), the figures for the Ki on caspase-2 (Casp2) and on caspase-3 (Casp3) were over 100 µM and 9.55 µM, respectively.
For the compound `CC(=O)N[C@H](C(=O)N[C@@H](CC(=O)O)C(=O)N[C@H](C(=O)N[C@@H](C)C(=O)N[C@H](C=O)CC(=O)O)[C@@H](C)O)[C@@H](C)O` [compound 55, (4S,7S,10S,13S,16S)-7-(Carboxymethyl)-16-formyl-4,10-bis[(R)-1-hydroxyethyl]-13-methyl-2,5,8,11,14-pentaoxo-3,6,9,12,15-pentaazaoctadecan-18-oic acid] (Ac-TDTAD-aldehyde), the inhibition constant (Ki) was 0.0646 µM in assay [1] (SEM), 0.0331 µM at caspase-2 (Casp2) (SEM) and 0.0603 µM at caspase-3 (Casp3).
On the same counts, the results for `CC(=O)NCCCC[C@H](NC(=O)[C@@H](NC(=O)[C@@H](NC(C)=O)[C@@H](C)O)C(C)C)C(=O)N[C@H](C=O)CC(=O)O` [compound 30, (4S,7S,10S,13S)-10-(4-Acetamidobutyl)-13-formyl-4-[(R)-1-hydroxyethyl]-7-isopropyl-2,5,8,11-tetraoxo-3,6,9,12-tetraazapentadecan-15-oic acid] (Ac-TVK(Ac)D-aldehyde) are 20.9 µM, 20 µM and 0.224 µM.
